Experimental data from different studies.
Protocols differ between the studies behind these lines.
Target: Serine/threonine-protein kinase Nek6 (NEK6, Homo sapiens, UniProt Q9HC98)

SMILES | observed | action | technique | concentration | measurement | result
N#CCCc1ccc2c(c1)-c1[nH]c3ccc([N+](=O)[O-])cc3c1CC(=O)N2 | cell-free assay | – | – | 0.5 µM | remaining signal | 101%
COc1cc2ncnc(Nc3ccc(Oc4ccccc4)c(C)c3C)c2cc1OC | enzyme activity | inhibitor | – | 1 µM | inhibition | 8%
FC(F)(F)Oc1cccc(-c2cnc3ccc(-c4ccncc4)nn23)c1 | enzyme activity | inhibitor | radiometric | 5 µM | activity vs control | 93%
CNC(=O)c1cc(Oc2ccc(NC(=O)Nc3ccc(Cl)c(C(F)(F)F)c3)cc2)ccn1 | enzyme activity | inhibitor | – | 10 µM | inhibition | -16%
COc1cc(/C=C/C(=O)CC(=O)/C=C/c2ccc(O)c(OC)c2)ccc1O | enzyme activity | inhibitor | – | 1 µM | activity vs control | 97%
CC(C)CC(=O)N1CCc2nc(-c3ccc(Br)cc3)nc(N(C)Cc3ccccc3)c2C1 | cell-free assay | – | competition with immobilised ligand | 0.1 µM | remaining binding | 100%
CCN(CC)CCNC(=O)c1c(C)[nH]c(/C=C2\C(=O)Nc3ccc(F)cc32)c1C | enzyme activity | inhibitor | – | 10 µM | inhibition | -9%
Cn1cc(Cl)c2c(Oc3c(F)cc(Nc4cc(Cl)nc(N)n4)cc3F)ccnc21 | cell-free assay | – | competition with immobilised ligand | 0.1 µM | remaining binding | 100%
CCCS(=O)(=O)Nc1ccc(F)c(C(=O)c2c[nH]c3ncc(-c4ccc(Cl)cc4)cc23)c1F | enzyme activity | inhibitor | – | 1 µM | inhibition | < 10%
C[C@H](NC(=O)c1cnc2n1[C@](C)(Cc1ccc(C#N)cc1)C(=O)N2c1cc(Cl)c(F)c(Cl)c1)C(=O)NC1(c2ccccn2)CC1 | cell-free assay | – | competition with immobilised ligand | 1 µM | remaining binding | 100%
CN1CC(Oc2cnc(C#N)cc2-c2ccn3nc(NC(=O)C4CC4)cc3c2)C1 | enzyme activity | inhibitor | – | 1 µM | inhibition | 2%
CO[C@@H](C)c1c(Nc2ccc([C@H](N(C)C(=O)C3CCS(=O)(=O)CC3)C(F)(F)F)cc2)cnc2cc(Cl)nn12 | cell-free assay | – | competition with immobilised ligand | 1 µM | remaining binding | 97%
O=C1Nc2ccc(Cl)cc2C1=Cc1cc(Cl)c(O)c(Cl)c1 | cell-free assay | – | – | 0.5 µM | remaining signal | 104%
